Screens: PubChem BioAssay, The Scripps Research Institute Molecular Screening Center
This is a sample that favours compounds with a hit; in the whole collection about 4.2% have one here.
TAAR1 antag = antagonists of human TAAR1. CHO RD-HGA16 TAAR1, Fluo-8 calcium fluorescence, antagonist. 360,000 tested, 1.5% active. AID 624466. Q96RJ0. inhibition, % at 3 µM;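 active = inhibition above a per-plate cutoff, the mean inhibition of test compounds on that plate plus 3 SD, cut at about 49% in these data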;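 also: 0% = DMSO plus EC80 beta-PEA response and 100% = DMSO alone without agonist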
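Assay system: RD-HGA16 CHO cells with stable hTAAR1 and Gα16 / Reagent: EC80 β-phenethylamine stimulus / Doses: 3 µM, single point / Timing: dye loading 75 min at 37 °C, then 30 min room temperature / Measured by: Fluo-8 intracellular calcium dye fluorescence, real-time kinetic reads / Controls: vehicle wells and EC80 agonist wells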
CHO parental Ca = counter-screen for OX1R antagonists: effect in parental CHO cells. parental CHO-K1, ATP-induced calcium, Fluo-8 fluorescence. inhibition, % at 5.6 µM. 330,000 tested, 0.63% active. AID 463079;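 active = inhibition above that plate's mean sample inhibition plus 3 SD, cut at about 26% in these data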;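 also: 0% = ATP-challenged DMSO wells and 100% = DMSO wells without ATP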
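Material – parental CHO cells · Reagent – ATP stimulus · Compound – single nominal dose of 5.6 µM per compound · Detection – Fluo-8 fluorescence · Read-out basis – percent inhibition of calcium signal · Controls – ATP-challenged DMSO wells low, unchallenged DMSO wells high · Repeats – no replicates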
OX1R antag-1 = blocks the human orexin 1 receptor | O43613 | OX1R-expressing cells, FRET antagonist read-out | inhibition, % at 6.6 µM | 330,000 tested, 1.8% active | AID 485270; in the data active = inhibition mostly above about 38%, no sharp cut-off; inactive = mostly below about 40%;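 also: 0% = agonist challenge alone and 100% = reference antagonist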
Target sequence (O43613 whole entry, looked up): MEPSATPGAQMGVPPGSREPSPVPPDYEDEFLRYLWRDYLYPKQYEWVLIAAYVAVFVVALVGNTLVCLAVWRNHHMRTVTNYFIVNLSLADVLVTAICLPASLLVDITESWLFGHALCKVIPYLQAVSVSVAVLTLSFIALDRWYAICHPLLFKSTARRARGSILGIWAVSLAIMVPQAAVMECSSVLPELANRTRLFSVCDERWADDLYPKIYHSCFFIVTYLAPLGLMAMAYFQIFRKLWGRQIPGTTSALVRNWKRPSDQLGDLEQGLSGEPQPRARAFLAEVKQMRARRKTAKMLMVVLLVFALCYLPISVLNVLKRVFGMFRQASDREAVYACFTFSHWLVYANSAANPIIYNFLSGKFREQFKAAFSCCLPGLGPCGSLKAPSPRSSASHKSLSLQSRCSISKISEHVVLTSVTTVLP
GalR3 antag = antagonists of human GalR3; O60755; HEK293 GalR3-CNG cAMP membrane potential fluorescence; galR3 body fused to GalR1 C-terminus; inhibition, % at 3 µM; 360,000 tested, 0.44% active; AID 651719;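 active = inhibition above the screen-wide average plus 3 SD, cut at about 13% in these data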;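 also: forskolin and galanin both at EC90 stimulate the cells; cAMP rise reported by CNG channel membrane potential dye signal; 0% = forskolin plus galanin with DMSO and 100% = forskolin alone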
Target sequence (O60755 1-299 limits assumed): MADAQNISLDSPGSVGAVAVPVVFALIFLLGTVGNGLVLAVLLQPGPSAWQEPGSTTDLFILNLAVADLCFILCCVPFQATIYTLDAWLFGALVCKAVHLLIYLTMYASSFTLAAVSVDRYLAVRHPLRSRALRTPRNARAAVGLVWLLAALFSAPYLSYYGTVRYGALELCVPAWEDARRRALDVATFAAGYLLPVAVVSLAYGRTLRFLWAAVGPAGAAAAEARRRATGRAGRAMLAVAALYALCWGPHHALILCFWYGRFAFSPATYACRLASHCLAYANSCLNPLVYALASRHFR
OX1R antag-2 = antagonists of human orexin 1 receptor; O43613; CHO/OX1R cells, Fluo-8 calcium fluorescence, orexin A; inhibition, % at 5 µM; 330,000 tested, 0.43% active; AID 434989;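 active = inhibition above its plate's threshold, mean inhibition of all tested compounds on the plate plus 3 SD, cut at about 37% in these data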;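 also: 0% = orexin A challenge wells and 100% = SB-334867-A antagonist wells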
TAAR1 agonist = agonists of human TAAR1 | Q96RJ0 | CHO RD-HGA16 TAAR1, Fluo-8 calcium fluorescence; vehicle wells 0%, saturating PEA agonist 100% | activation, % at 3 µM | 360,000 tested, 0.99% active | AID 624467;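 active = activation above the mean activation of all test compounds in the run plus 3 SD, cut at about 38% in these data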
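System: CHO RD-HGA16 cells carrying human TAAR1 plus Gα16; Incubation: 17-24 h seeding, 75 min 37 °C dye, 30 min RT; Measured by: Fluo-8 fluorescence, 5 s baseline then 140 s kinetic read; Control set: DMSO and PEA EC100; Replication: single well for each compound.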
Numbers without * were called inactive; nt = no result shown.

SMILES	TAAR1 antag	CHO parental Ca	OX1R antag-1	GalR3 antag	OX1R antag-2	TAAR1 agonist
Cc1ccc2c(Cl)c(C)c(N3CCCC3)nc2n1	-1.9	-20.5	28.4	-2.8	-24.4	0.7
Cc1ccc2ncc(S(=O)(=O)c3ccccc3)c(N3CCCCC3C)c2c1 (stereo unspecified)	-16.4	43.6*	32.8	1.0	-22.6	-1.8
O=C1C(c2ccccc2)SC(=Nc2ccccc2)N1S(=O)(=O)c1ccccc1 (stereo unspecified)	-3.9	-10.8	2.7	-3.2	-1.1	8.7
COC(=O)Cc1ccc(NC(=O)C(c2ccccc2)c2ccccc2)cc1	11.1	-11.1	13.5	-5.0	-21.2	-0.5
CN(CC(=O)Nc1ccc(F)cc1)C(=O)c1cn(-c2ccccc2)nc1-c1cccs1	51.0*	-15.8	7.7	-4.9	-11.2	16.5
NC(=O)c1nsc(C(=O)N(c2cccc(F)c2)C(C(=O)NCc2ccccc2)c2ccc(O)cc2)c1N (stereo unspecified)	52.5*	1.9	46.4	-8.8	-9.3	17.7
CC1Cc2ccccc2N1C(=O)CN(C)S(=O)(=O)c1cccc2cccnc12 (stereo unspecified)	17.1	2.4	56.4*	-2.1	-2.6	6.4
C=CCn1c(O)c(N=NC(=O)CNC(=O)c2ccncc2)c2ccccc21	-1.2	-12.1	67.3*	-6.5	-11.9	6.6
CCCCNc1c(-c2ccc(SC3CCCCC3)cc2)nc2ccccn12	30.0	79.7*	30.6	-8.5	40.9	-1.2
O=C(Cn1cnc([N+](=O)[O-])n1)NCCO	-36.7	-5.7	28.5	0.6	0.9	9.1
Cc1nn(CCC#N)c(NC(=O)c2ccccc2)c1P(=O)(Nc1ccc(Br)cc1)N1CCOCC1 (stereo unspecified)	-3.0	-18.5	16.8	-3.9	-18.9	11.2
CCOC(=O)N1CCN(S(=O)(=O)c2ccc(C)cc2)CC1	-8.8	-4.7	8.3	4.9	0.3	6.0
O=c1[nH]c2cc3c(cc2cc1CN(Cc1ccc2c(c1)OCO2)Cc1nnnn1CC1CCCO1)OCO3 (stereo unspecified)	-2.0	-0.2	49.2*	-4.8	-7.1	-0.7
CN(C)CCNS(=O)(=O)c1ccc(N2CCc3ccccc32)c([N+](=O)[O-])c1	-29.8	-15.2	39.2	-11.8	-22.8	10.8
Cc1cc(=O)oc2cc(OC(=O)c3ccccc3)ccc12	-14.8	-16.7	9.8	-1.7	-21.1	0.5
CCOC(=O)C1CCCN(S(=O)(=O)c2cccc3nsnc23)C1 (stereo unspecified)	1.1	-16.2	27.4	-0.5	-13.2	-1.7
Nc1ccc(-c2cn3cccnc3n2)cc1	-15.5	nt	nt	3.2	nt	0.1
COc1ccc(-c2[nH]c(-c3ccc(Cl)cc3)nc2SCC(=O)Nc2nccs2)cc1	36.6	6.0	5.7	nt	6.7	3.3
Cn1nc(C(F)(F)F)c(-c2ccc(Br)cc2)c1NC(=O)Nc1ccc(F)cc1F	27.9	32.8	23.6	-5.7	46.2*	9.3
Cc1cccnc1CN1CCN(C(=O)c2cc(COc3ccc4ncccc4c3)on2)CC1	8.5	59.5*	53.0	5.1	49.2*	9.6
CCOc1ccc(S(=O)(=O)N(C(=O)c2ccco2)c2cc3sc(=O)oc3c3ccccc23)cc1	-0.3	82.0*	6.3	7.4	68.7*	2.9
O=C(Nc1ccccc1C(=O)Nc1nnc(C(F)(F)F)s1)c1ccccc1Cl	24.9	53.5*	79.7*	-8.6	37.4*	13.5
CCOc1cc(/C=N\NC(=O)c2ccc(C)nc2)cc([N+](=O)[O-])c1O	1.4	-1.4	27.7	-6.2	5.8	11.2
COc1ccc(C(=O)N/N=C/c2cccc3cccnc23)cc1	21.8	-12.7	46.9	-1.7	-7.7	0.4
COc1ccc(C(C(=O)NCC2CCCO2)N(Cc2ccco2)C(=O)c2snc(C(N)=O)c2N)cc1OC (stereo unspecified)	24.2	0.4	19.7	-7.7	-16.1	9.8
SMILES	TAAR1 antag	CHO parental Ca	OX1R antag-1	GalR3 antag	OX1R antag-2	TAAR1 agonist
O=C(CSc1nc(=O)n(CCCN2CCOCC2)c2c1CCCC2)Nc1ccc(F)c(F)c1	-27.9	-28.6	17.1	-2.5	-27.7	0.8
CCN(CC)c1ccc(-c2nnc(SCC(=O)N(CCOC)c3c(N)n(CC(C)C)c(=O)[nH]c3=O)o2)cc1	1.2	-22.7	56.5*	2.8	-25.8	-0.6
Nc1nc2c(ncn2[C@@H]2O[C@H](C(=O)N[C@H](Cc3ccccc3)C(=O)NCCCc3ccccc3)[C@@H](O)[C@H]2O)c(=O)[nH]1	-30.8	nt	nt	-6.3	nt	1.1
COC(=O)C1=C(C)NC(=O)NC1c1ccc([N+](=O)[O-])o1 (stereo unspecified)	10.4	-12.7	76.6*	-3.5	-15.7	2.9
Cc1cc(C)cc(NC(=O)Cn2ncn3c(cc4ccccc43)c2=O)c1	11.8	18.1	4.8	-0.9	8.1	39.3*
O=C(Nc1ccccn1)c1cc(-c2cccnc2)nc2ccc(Br)cc12	23.4	-10.1	12.4	-6.3	-27.9	6.4
NC(=O)c1ccc(SCC(=O)OCC(=O)N2CCCCC2)c([N+](=O)[O-])c1	-29.5	21.7	63.4*	-4.2	-3.0	1.4
Cc1ccc(S(=O)(=O)N2CC(O)C[C@H]2C(=O)OCC(=O)c2ccccc2)cc1 (stereo partly specified)	3.2	-9.1	6.2	3.5	-9.0	3.0
CCc1nnc(NS(=O)(=O)c2ccc(NC(=S)NC(=O)/C=C/c3ccc(C(C)C)cc3)cc2)s1	nt	44.1*	19.5	nt	36.5	nt
CCc1nc(C)cn1S(=O)(=O)c1ccc(Cl)c(Cl)c1Cl	30.5	-3.8	20.0	-3.3	-19.1	3.7
CN(c1cccc(NC(=O)c2ccc(N(C)S(=O)(=O)c3ccccc3)cc2)c1)S(C)(=O)=O	63.4*	62.1*	21.2	-6.7	67.4*	23.9
CCOC(OCC)c1cn(Cc2ccc3c(c2)C(=O)c2ccccc2C3=O)nn1	1.0	-9.3	76.2*	-8.5	-14.9	0.2
CC(C)(C)OC(=O)C[C@H]1C/C=C\C[C@@H](CC(=O)N[C@H](CO)Cc2ccccc2)C(=O)NC[C@H](c2ccccc2)OC1=O	19.8	-19.2	0.8	-2.5	-12.0	7.0
O=C(CCNS(=O)(=O)c1ccc2nsnc2c1)N1CCN(c2ccncc2)CC1	-1.5	-8.0	50.6*	-3.8	1.5	8.6
O=C(O)c1cccc(Nc2nc(-c3ccc([N+](=O)[O-])cc3)nc3ccccc23)c1	4.3	nt	nt	-12.2	nt	3.2
CC(CNC(=O)c1cc(COc2ccc3ncccc3c2)on1)c1ccccc1 (stereo unspecified)	32.2	58.4*	57.3*	-2.0	32.9	16.4
CCOC(=O)c1cnc(SSc2ncc(C(=O)OCC)c(N)n2)nc1N	-13.7	-10.7	6.0	-7.7	4.0	3.5
CC(=O)c1ccc(NC(=O)CSc2nnc(Cn3cnc4ccccc43)o2)cc1	-4.9	-1.7	6.2	-4.3	8.1	0.9
CCNC(=O)c1cc2c(c(-c3cccc(-c4ccccc4F)c3)n1)[C@@H](CCO)N(C(=O)CC1CC1)C2	5.5	nt	nt	-1.0	nt	3.1
